# Assay outcomes deposited in PubChem BioAssay by The Scripps Research Institute Molecular Screening Center.
# CHO parental Ca: counter-screen for OX1R antagonists: effect in parental CHO cells; 330,000 tested, 0.63% active; parental CHO-K1, ATP-induced calcium, Fluo-8 fluorescence; inhibition, % at 5.6 µM; AID 463079;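 active means inhibition above that plate's mean sample inhibition plus 3 SD, cut at about 26% in these data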;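 further: 0% = ATP-challenged DMSO wells and 100% = DMSO wells without ATP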
#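 test system = CHO parental line | reagent = ATP stimulus | measured by = intracellular calcium via Fluo-8 no-wash fluorescent dye | control set = ATP and no-ATP DMSO wells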
# OX1R antag-1: blocks the human orexin 1 receptor; CHO/OX1R cells, Fluo-8 calcium fluorescence, orexin A; inhibition, % at 5 µM; AID 434989; 330,000 tested, 0.43% active; O43613;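 active means inhibition above its plate's threshold, mean inhibition of all tested compounds on the plate plus 3 SD, cut at about 37% in these data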;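 further: 0% = orexin A challenge wells and 100% = SB-334867-A antagonist wells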
# Target sequence (O43613 whole entry, looked up): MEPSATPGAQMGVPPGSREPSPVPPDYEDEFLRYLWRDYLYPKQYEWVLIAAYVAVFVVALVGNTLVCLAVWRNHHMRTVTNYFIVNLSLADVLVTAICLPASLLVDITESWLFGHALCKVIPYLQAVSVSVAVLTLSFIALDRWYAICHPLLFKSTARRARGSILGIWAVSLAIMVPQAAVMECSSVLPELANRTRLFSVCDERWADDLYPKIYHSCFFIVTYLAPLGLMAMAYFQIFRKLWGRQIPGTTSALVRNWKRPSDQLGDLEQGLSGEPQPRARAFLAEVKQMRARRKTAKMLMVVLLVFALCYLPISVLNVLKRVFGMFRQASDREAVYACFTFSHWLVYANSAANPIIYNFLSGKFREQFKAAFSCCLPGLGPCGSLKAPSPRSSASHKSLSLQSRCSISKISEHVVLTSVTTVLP
# OX1R antag-2: OX1R (human) antagonism; O43613; inhibition, % at 6.6 µM; 330,000 tested, 1.8% active; OX1R-expressing cells, FRET antagonist read-out; in the data active means inhibition mostly above about 38%, no sharp cut-off; inactive means mostly below about 40%;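 further: 0% = agonist challenge alone and 100% = reference antagonist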
# GPR7 antag: human neuropeptides B/W receptor 1 antagonism; 290,000 tested, 1.1% active; GPR7-expressing cells, fluorescence antagonist assay; inhibition, % at 4.4 µM; in the data active means inhibition above about 16%, passing the limit was not always enough;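 further: cells stimulated with the agonist NPW; 0% = agonist with vehicle and 100% = vehicle without agonist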
# TAAR1 agonist: agonists of human TAAR1; CHO RD-HGA16 TAAR1, Fluo-8 calcium fluorescence; vehicle wells 0%, saturating PEA agonist 100%; AID 624467; Q96RJ0; 360,000 tested, 0.99% active; activation, % at 3 µM;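 active means activation above the mean activation of all test compounds in the run plus 3 SD, cut at about 38% in these data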
#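 Assay system: CHO-derived RD-HGA16 cells with stable Gα16 and human TAAR1; timing: 17-24 h seeding, 75 min 37 °C dye, 30 min RT; read-out: % activation from peak over basal fluorescence ratio, DMSO-to-PEA scaled; measured by: kinetic Fluo-8 calcium fluorescence; benchmarks: low control DMSO, high control PEA (EC100); doses: 3 µM single concentration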
# TAAR1 antag: human TAAR1 antagonism; Q96RJ0; CHO RD-HGA16 TAAR1, Fluo-8 calcium fluorescence, antagonist; 360,000 tested, 1.5% active; inhibition, % at 3 µM;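 active means inhibition above a per-plate cutoff, the mean inhibition of test compounds on that plate plus 3 SD, cut at about 49% in these data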;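 further: 0% = DMSO plus EC80 beta-PEA response and 100% = DMSO alone without agonist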
#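 Material: CHO RD-HGA16 cells bearing hTAAR1; compound dosing: one-point dosing, 3 µM nominal final; schedule: dye loading 75 min at 37 °C, then 30 min room temperature; measured by: calcium fluorescence with Fluo-8; control set: vehicle and agonist controls; replication: n of 1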
# GPR7 antag cf: confirmation of human GPR7 antagonists. shares compounds with GPR7 antag. GPR7-expressing cells, calcium fluorescence antagonist mode. inhibition, % at 4.4 µM. 2,400 tested, 52% active. AID 1952; in the data active means inhibition above about 24%;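 further: stimulated with the GPR7 agonist NPW; 0% = agonist plus vehicle and 100% = vehicle alone without agonist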
# MCHR1 antagonist: MCHR1 (human) antagonism in GPR7 counter-screen. MCHR1-expressing cells, fluorescence antagonist assay. 2,400 tested, 62% active. inhibition, % at 4.4 µM. shares compounds with GPR7 antag; in the data active means inhibition above about 22%;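 further: 0% = vehicle with agonist and 100% = vehicle without agonist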
# * marks the source's active call; other numbers are inactive results; . = no result given. A selection: hits, their analogues and other compounds. The true share with any hit is near 4.5%.
SMILES,CHO parental Ca,OX1R antag-1,OX1R antag-2,GPR7 antag,TAAR1 agonist,TAAR1 antag,GPR7 antag cf,MCHR1 antagonist
O=S(=O)(NCc1cn2ccsc2n1)c1cccs1,-9,-4,13,27*,4,-6,-13,-4
COC(=O)c1ccc(NC(=O)C(=O)N2CCN(C(=S)NCCc3ccccc3)CC2)cc1,-8,-1,3,22*,4,-14,10,13
Cc1ccc(C(=O)N/N=C\c2ccc([N+](=O)[O-])o2)cn1,-15,-6,70*,26*,-1,-7,-18,-9
CCC(=O)Nc1ccc(NC(=O)CSc2nnnn2Cc2ccccc2)cc1C,.,.,.,2,-1,3,.,.
O=C(CCn1c(=S)[nH]c2ccccc2c1=O)NCCSCc1ccccc1,-20,-31,35,-12,0,13,.,.
COc1cccc(C(=O)N[C@H](C(=O)N2CCC[C@H]2C(=O)NCc2ccccc2)C(C)C)c1,.,.,.,.,0,-13,.,.
O=C(CCn1nc(-c2ccc(Cl)cc2)c2ccccc2c1=O)Nc1cccnc1,-27,-20,18,21*,8,2,16,15
Cc1cc(C(=O)N[C@H](c2ccccc2)[C@@]2(C)C[C@@H]2[C@@H](C)C(=O)Nc2ccc3ccccc3c2)no1,-11,5,50,29*,21,53*,46*,64*
O=C(COC(=O)/C=C/c1ccc(Cl)cc1)NCCc1ccccc1,4,-16,0,21*,7,-8,-1,-1
CN1CCN(c2ccc(C(F)(F)F)cc2NC(=O)Nc2ccccc2)CC1,27,17,-6,62*,52*,29,43*,49*
O=C(NCc1ccc(Cl)cc1)c1ccc(S(=O)(=O)N2CCCCC2)cc1,-1,16,-3,.,9,11,.,.
O=[N+]([O-])c1ccc(N2CCSCC2)cc1,-12,-2,28,29*,15,10,5,6
CC(=O)N1C[C@@H](CO)[C@@H](N(C)C(=O)Nc2cccc3ccccc23)C[C@H]1c1ccccc1,.,.,.,.,0,1,.,.
COc1ccccc1C(=O)Nc1c(C(=O)N(CCN(C)C)Cc2ccco2)oc2ccccc12,-6,0,17,29*,19,38,48*,62*
CCc1ccc(N(C2C=CS(=O)(=O)C2)S(=O)(=O)c2ccccc2)cc1 (stereo unspecified),-21,-13,22,7,0,1,.,.
COC(=O)COc1ccc(-c2ccc(F)cc2)cc1C=O,-10,-7,6,33*,3,0,31*,35*
Cc1ccc(NC(=O)COc2ccccc2CNC(C)(C)CC(C)(C)C)cc1,-10,-14,6,25*,46*,-3,35*,46*
C#C[C@]1(OC(C)=O)CCC2C3CCC4=CC(=O)CC[C@@H]4C3CC[C@@]21C (stereo partly specified),-8,-2,13,-10,0,36,.,.
O=[N+]([O-])c1ccc(COc2ccccc2CO)cc1,.,.,.,.,-1,-10,.,.
CC1(C)CC(C(CC(=O)O)c2ccccc2)CCO1 (stereo unspecified),-13,-8,-2,13,2,0,.,.
O=C(c1ccc(C(F)(F)F)cc1)N1CCC(=O)N(C(COCc2ccccc2)Cc2ccccc2)CC1 (stereo unspecified),-37,-40,11,-8,5,33,.,.
C=CCn1c(C)cc(C2=NNC(=NCc3ccccc3)SC2)c1C,-7,-11,7,-5,2,-14,.,.
